What was measured:
Cytotoxicity assay = format: cell-based; details: human, 5% suspension of human blood erythrocytes
Outline: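 Test compound (25–426 µM) incubated with a 5% suspension of human blood erythrocytes at 37 °C for 3 h. 0.1% DMSO served as the negative control and 0.5% Triton X-100 as the positive control. Samples were spun at 1000 × g for 10 min, and released hemoglobin was read at 576 nm. Percent hemolysis was calculated and CC50 derived by linear interpolation. Triplicates, mean ± SD.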

L. tropica promastigotes = assay: Promastigotes proliferation assessment by MTT assay; format: cell-based, Leishmania tropica; details: for IC50: 48 h

Compound	CC50 at 3 h (Cytotoxicity assay)	IC50 (L. tropica promastigotes; Leishmania tropica)	SI index (IC50/CC50 µM) (L. tropica promastigotes; ratio of hemolysis CC50 and L. tropica IC50)	IC50 (L. tropica promastigotes; L. tropica promastigotes, MTT, dose range 25–426 µM)
CCCCN1CN(CC(=O)O)CSC1=S [BG, 2-(5-Butyl-6-thioxo-1,3,5-thiadiazinan-3-yl) acetic acid]	376 µM	–	–	–
C[C@@H]1[C@H](O)[C@@H](C)/C=C/C=C/C=C/C=C/C=C/C=C/C=C/[C@H](O[C@@H]2O[C@H](C)[C@@H](O)[C@H](N)[C@@H]2O)C[C@@H]2O[C@](O)(C[C@@H](O)C[C@@H](O)[C@H](O)CC[C@@H](O)C[C@@H](O)CC(=O)O[C@H]1C)C[C@H](O)[C@H]2C(=O)O [Amp-B, Amphotericin B, reference compound]	–	15.7 µM	0.18	–
CCCN1CN(CC(=O)O)CSC1=S [PG, 2-(5-propyl-6-thioxo-1,3,5-thiadiazinan-3-yl)acetic acid]	402 µM	82.8 µM	–	–
Cc1cc(C)c(N2CSC(=S)N(CCN(CCN3CN(c4c(C)cc(C)cc4C)CSC3=S)CCN3CN(c4c(C)cc(C)cc4C)CSC3=S)C2)c(C)c1 [Compound T25, 3,3′,3″-(nitrilotris(ethane-2,1-diyl))tris(5-mesityl-1,3,5-thiadiazinane-2-thione)]	89.7 µM	27.7 µM	–	–
5,5′,5″-(nitrilotris(ethane-2,1-diyl))tris(3-(4-ethylphenyl)-1,3,5-thiadiazinane-2-thione) [Compound T24]	–	–	–	26.9 µM
